Published values pooled from the literature.
Lines come from different studies, so protocols differ.
Medium: plasma

Cc1nc(-c2cnc(NC(C)C)n(C)c2=O)ccc1Oc1ccnc(-c2cnn(C)c2)c1
AUC(0-t) (male Sprague-Dawley rat; oral, 10 mg/kg): 164000 ng·h/mL

C=CC(=O)N1CC2CC(n3nc(-c4ccc(C(=O)Nc5ccccn5)cc4)c4c(N)ncnc43)CC2C1 (stereo not shown)
AUC(0-t) (male Wistar rat; oral, 30 mg/kg): 4720 ng·h/mL

CCOC(=O)[C@@]12C[C@@H]1[C@@H](n1ccc3c(NC)nc(C#Cc4ccc(Cl)s4)nc31)[C@H](O)[C@@H]2O
AUC(0-t) (male Sprague-Dawley rat; oral, 10 mg/kg): 361 ng·h/mL

CCc1nc(C(N)=O)c(Nc2ccc(N3CCC(N4CCN(C)CC4)CC3)c(OC)c2)nc1NC1CCOCC1
AUC(0-t) (male Sprague-Dawley rat; oral, 10 mg/kg): 9290 ng·h/mL

Cc1c(-c2ccccc2)cccc1N1C(=O)c2cc(CN[C@H](C(=O)O)C(C)O)c(OCc3cccc(C#N)c3)cc2C1=O (stereo partly shown)
AUC(0-t) (Sprague-Dawley rat; intravenous, 5 mg/kg): 3240 ng·h/mL

O=C(Nc1cc(F)c(F)c(F)c1)c1ccc(F)c(S(=O)(=O)NCc2cccc(B(O)O)c2)c1
AUC(0-t) (male Sprague-Dawley rat; oral, 20 mg/kg): 34.3 ng·h/mL

CCc1cc(C(=O)NC)c2nccc(N3CCc4c(cc(Cn5ccnc5)cc4-c4cn(C)nc4C(F)(F)F)C3=O)c2c1
AUC(0-t) (male Sprague-Dawley rat; intravenous, 3 mg/kg): 1270 ng·h/mL

COc1nc(-c2cc(C)c(N[C@@H](C)c3cc(F)cc(F)c3)nn2)ccc1-n1cnc(C)c1
AUC(0-t) (male Sprague-Dawley rat; oral, 5 mg/kg, single dose): 31900 ng·h/mL

CCc1cc(OC)c2nccc(N3CCc4c(cc(Cn5ccnc5)cc4-c4cn(C)nc4C(F)(F)F)C3=O)c2c1
AUC(0-t) (male Sprague-Dawley rat; oral, 50 mg/kg): 10300 ng·h/mL

N#Cc1ccc(Nc2nc(N)cc(Oc3c(F)cc(-c4ccc(C#N)cc4)cc3F)n2)cc1
AUC(0-t) (Sprague-Dawley rat; oral, 5 mg/kg): 74 ng·h/mL

CNCc1cc(-c2ccccc2F)n(S(=O)(=O)c2cccnc2)c1
AUC(0-t) (Sprague-Dawley rat; oral, 10 mg/kg): 643 ng·h/mL

COc1ccc2c(Cc3ccccc3F)c3n(c(=O)c2c1OC)CCc1cc2c(cc1-3)OCO2
AUC(0-t) (rat; oral, 5 mg/kg): 3470 ng·h/mL

CNC(=O)c1c(C)oc2cc(Oc3ncnc4cc(OC)c(OC)cc34)ccc12
AUC(0-t) (Sprague-Dawley rat; oral, 1 mg/kg, single dose): 6270 ng·h/mL
